# In PMC9934531 (bioRxiv, 2023):
# Read-outs that look alike come from different tables or passages of the source.
# Experiments:
# [1] = biological target: hydrophobic patch of cNTnC in the presence of cTnIsp; details: cited from earlier work
# [2] = tested on: slow skeletal muscle (soleus) fibers; experiment: Calcium sensitivity of force generation in slow skeletal muscle; format: cell-based, rat; details: 20 μM compound
# Outline: (§1)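 Four male Sprague Dawley rats (7–9 months); cardiac trabeculae (n=10) and soleus fibers (n=10), soleus fibers typed slow by SDS-PAGE. Force measured in activating solutions of graded pCa, first without then with 20 μM test compound. pCa50 taken from force–pCa curve fits, and the with/without difference was analysed per preparation by paired Student's t-test. Maximal force was the mean of pCa 4.0 activations (every third; n=6), without then with compound.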
# cardiac trabeculae = experiment: Calcium sensitivity of force generation in isolated cardiac trabeculae; format: cell-based, rat; details: 20 μM compound
# Outline: as §1
structure (smiles),measurement,setting,value
C[C@@H]1CC(=O)NN=C1c1ccc(NN=C(C#N)C#N)cc1 [levosimendan],Kd,[1],~700 µM
"CN1CCN(CCCN2c3ccccc3Sc3ccc(C(F)(F)F)cc32)CC1 [TFP, trifluoperazine]",Kd,[1],110 ± 20 µM
"O=C(CSc1nc(-c2ccccc2)c(-c2ccccc2)[nH]1)Nc1nccs1 [Compound 7930079, 2-[(4,5-diphenyl-1H-imidazol-2-yl)thio]-N-1,3-thiazol-2-ylacetamide]",Kd,[1]; read-out: apparent experimental binding affinity,1.45 ± 0.09 µM
same,effect on average maximal force generation,"[2]; pCa 4.0, slow fibers, P=0.39",no effect
same,shift of force/pCa curve to higher sensitivity (ΔpCa50),"[2]; rat slow fibers, n=10, P<.01",0.20 ± 0.03 pCa unit
same,decrease in average maximal force,"cardiac trabeculae; pCa 4.0, cardiac trabeculae, P=0.001",8%
same,shift of force/pCa curve to higher sensitivity (ΔpCa50),"cardiac trabeculae; rat cardiac trabeculae, n=10, P<.01",0.05 ± 0.04 pCa unit
CC(C)COCC(CN(Cc1ccccc1)c1ccccc1)N1CCCC1 (centres unmarked) [bepridil],Kd,[1],380 ± 60 µM
